Assay outcomes from PubChem BioAssay.
Rows were chosen to be rich in hits. Some 1.2% of all compounds tested hit in one or more screens of this group.
ARFGAP1 inh: rat ARFGAP1 inhibition. Arfgap1-stimulated ARF1 GTP hydrolysis, GDP FP detection. inhibition, % at 16.5 µM. 360,000 compounds, 0.26% hits. AID 651572;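 active = inhibition above a per-plate limit, mean inhibition of low control wells plus 3 SD, cut at about 25% in these data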;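 note: 0% = DMSO wells with enzyme and 100% = wells lacking Arfgap1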
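Material: truncated rat Arfgap1 GAP domain; Incubation: compound-enzyme preincubation 20 min, reaction 120 min, detection 60 min, 25 °C; Read-out: percent inhibition of Arfgap1-stimulated GTP hydrolysis; Technique: FP, GDP Alexa 633 tracer displaced from anti-GDP antibody, 620/688 nm; Controls: No-Arfgap1 wells (100%) versus DMSO full-reaction wells (0%); Replication: single well per compound.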
Rin1 Abl inh: human Rin1-Abl interaction inhibition. P00519+Q13671. TR-FRET Rin1/Abl binding, biochemical. inhibition, % at 7.35 µM. 360,000 compounds, 0.4% hits; in the data active = inhibition above about 5%, passing the limit was not always enough
GalR3 antag: blocks the human galanin receptor 3 | inhibition, % at 3 µM | HEK293 GalR3-CNG cAMP membrane potential fluorescence; galR3 body fused to GalR1 C-terminus | 360,000 compounds, 0.44% hits;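 active = inhibition above the screen-wide average plus 3 SD, cut at about 13% in these data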;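 note: forskolin and galanin both at EC90 stimulate the cells; cAMP rise reported by CNG channel membrane potential dye signal; 0% = forskolin plus galanin with DMSO and 100% = forskolin alone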
ASAP1 inh: blocks human ASAP1-stimulated Arf1 GTP hydrolysis. Q9ULH1. GDP FP detection. inhibition, % at 16.5 µM. 360,000 compounds, 0.19% hits; in the data active = inhibition above about 25%;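 note: 0% = vehicle with enzyme and substrate and 100% = no enzyme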
ARFGAP1 confirm: rat ARFGAP1 inhibition, confirmed; inhibition, % at 16.5 µM; shares compounds with ARFGAP1 inh; 890 compounds, 30% hits; ARFGAP1-stimulated ARF1 GTP hydrolysis, GDP tracer FP;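 active = average inhibition over triplicates above the hit cutoff set in the earlier primary screen, cut at about 25% in these data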;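 note: 0% = Arfgap1 plus ARF1-GTP with DMSO and 100% = wells lacking Arfgap1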
Target sequence (Q62848 whole entry, looked up): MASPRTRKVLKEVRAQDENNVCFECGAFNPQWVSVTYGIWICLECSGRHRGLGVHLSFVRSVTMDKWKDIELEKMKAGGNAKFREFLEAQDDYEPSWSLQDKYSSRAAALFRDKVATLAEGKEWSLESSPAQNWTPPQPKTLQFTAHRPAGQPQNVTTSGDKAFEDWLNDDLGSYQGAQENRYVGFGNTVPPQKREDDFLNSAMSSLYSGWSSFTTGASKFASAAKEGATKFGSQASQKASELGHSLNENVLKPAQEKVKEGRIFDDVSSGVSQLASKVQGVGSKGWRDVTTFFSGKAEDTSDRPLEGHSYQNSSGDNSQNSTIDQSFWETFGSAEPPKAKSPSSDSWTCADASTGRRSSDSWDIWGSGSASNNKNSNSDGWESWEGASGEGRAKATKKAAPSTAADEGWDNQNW
GalR3 antag conf: confirmation of human galanin receptor 3 antagonists; shares compounds with GalR3 antag; HEK293 GalR3 CNG cAMP biosensor, membrane potential fluorescence; galR3 fused to GalR1 carboxy tail; challenged with forskolin and galanin at EC90; inhibition, % at 3 µM; 1,600 compounds, 59% hits;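 active = inhibition above the primary screen's cutoff, the mean inhibition of all screened compounds plus 3 SD, cut at about 13% in these data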;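 note: 0% = forskolin plus galanin and 100% = forskolin alone with DMSO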
CNG parental: parental cell agonism counter-screen for GalR3 antagonists; shares compounds with GalR3 antag; HEK293-CNG parental cells, cAMP membrane potential fluorescence; normalised: DMSO wells 0%, forskolin wells 100%; activation, % at 3 µM; 1,600 compounds, 10% hits; AID 652268; in the data active = activation above about 1.3%
The depositor's hits bear a star; / = no result given; ! = a repeat was not active.

SMILES	ARFGAP1 inh	Rin1 Abl inh	GalR3 antag	ASAP1 inh	ARFGAP1 confirm	others
CCn1c2ccccc2c2cc(NC(=O)CSc3nnc(-c4cccc(OC)c4)n3N)ccc21	31*	-4	-5	1	26*
COc1ccc(NC(=O)CSc2nc3sc4c(c3c(=O)n2-c2ccc(OC)cc2)CCN(C)C4)cc1	20	-3	-5	12	/
C/C(=N\NC(=S)NCc1ccccc1)c1cccs1	30*	0	-7	-17	1
COc1ccc(/C=C/C(=O)c2cc3cccc(OC)c3oc2=O)cc1	-7	-4	24*	-8	/	GalR3 antag conf=9;CNG parental=0
COc1ccc(C(=O)c2[nH]c(N)c(C(=O)c3c[nH]c4ccccc34)c2-c2ccc(OC)cc2)cc1	-6	/	-4	3	/
C#CCN1CC(COc2ccccc2)OCCS1(=O)=O (stereo not given)	-4	/	-5	3	/
Cc1ccccc1C(=O)N[C@@H](CC(C)C)C(=O)N1CCC[C@H]1C(=O)NCc1ccccc1	8	/	-6	-1	/
CNc1nc(-c2c[nH]c3ccccc23)cs1	31*	-2	-2	10	1
NC(=O)c1ncn([C@@H]2O[C@H](C(=O)N[C@H](Cc3ccccc3)C(=O)N3CCN(CC(=O)Nc4ccccn4)CC3)[C@@H](O)[C@H]2O)n1	7	/	-5	-16	/
Cc1ccc(S(=O)(=O)N2CCN(C)CC2)cc1-c1nnc2c3ccccc3c(C)nn12	-1	1	40*	2	/	GalR3 antag conf=49*;CNG parental=1
O=C(Nc1ccc(F)c(Cl)c1)c1ccc2sc([C@H]3C[C@H](O)[C@@H](CO)O3)nc2c1	25*	0	1	13	5
CC1Cc2ccccc2N1C(=O)CN1CCC(n2nnc3cc(C(F)(F)F)ccc32)CC1 (stereo not given)	28*	-4	-6	4	8
CCN(c1ccccc1)S(=O)(=O)c1ccc(C(=O)Oc2ccc(C(C)=O)cc2)cc1	10	2	14*	2	/	GalR3 antag conf=-2;CNG parental=0
Cc1ccc(CNC(=O)Cn2c(=O)c3sccc3n(Cc3ccc([N+](=O)[O-])cc3)c2=O)cc1	36*	-2	-9	22	55*
CC(=O)Nc1cccc(-c2cc(NC=O)c3ncc(-c4ccc(C(C)=O)cc4)n3c2)c1	25*	-4	8	19	19
COc1cc2cc(C(=O)NC(C)c3cccc4ccccc34)c(N)nc2cc1OC (stereo not given)	25*	/	-3	19	7
O=C(OCC(=O)N1CCN(C(=O)c2ccco2)CC1)c1cc(-c2ccc(Cl)c(Cl)c2Cl)nc2ccccc12	36*	-2	-4	25	45*
COc1ccc(N2CC(C(=O)Nc3ccc(S(=O)(=O)Nc4nccs4)cc3)CC2=O)c(OC)c1 (stereo not given)	25*	-1	0	2	0
CC[C@@]1(O)C(=O)OCc2c1cc1n(c2=O)Cc2cc3c(CN(C)C)c(O)ccc3nc2-1	25*	-14	/	24	8
COC(=O)C1=C(C)N(Cc2ccc(C(F)(F)F)cc2)C(=NCc2ccccc2C(F)(F)F)NC1c1cccc(Cl)c1 (stereo not given)	13	/	-1	-5	/
COC(=O)c1c(-c2ccc(OC)cc2)c2c(c3c4cc(OC)ccc4n(S(=O)(=O)c4ccc(C)cc4)c13)C(=O)N(C)C2	1	/	-6	-9	/
c1ccc(-c2cn(-c3ccccc3)c3[n+]2CCS3)cc1	0	0	0	1	/
O=C(NC(CC1=CCCCC1)c1ccc2ccccc2c1)C(F)(F)F (stereo not given)	-7	/	-7	-2	/
NS(=O)(=O)c1ccc(OCCCN2CCC(C(O)(c3ccccc3)c3ccccc3)CC2)cc1	2	/	0	2	/
CCCCNC(=O)C[C@H]1C[C@@]2(C(=O)OC)C(=C[C@H](C(C)(C)C)O[C@@H]2C)N(Cc2ccc3c(c2)OCO3)C1=O	-1	/	-7	-2	/
CC(C)C[C@H]1CN(CCCC[C@H]2CNC(=O)C(=O)N2CC2CCCCC2)C(=O)C(=O)N1CCc1ccccc1	30*	/	-5	-14	3
COc1ccc(-c2cc(C(=O)Nc3cccc(S(=O)(=O)NCc4ccco4)c3)c3ccccc3n2)cc1OC	26*	0	-4	19	22
Nc1nc2c(ncn2[C@@H]2O[C@H](C(=O)NCC(c3ccccc3)c3ccccc3)[C@@H](O)[C@H]2O)c(=O)[nH]1	14	/	-6	-2	/
